# MsrA inhibitor – inhibitors of bovine MsrA | purified bovine MsrA, absorbance read-out | inhibition, % at 15.5 µM | 360,000 compounds, 0.75% hits | AID 651718; in the data active = inhibition above about 4.5%;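 also: 0% = vehicle wells with enzyme and 100% = reference inhibitor wells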
# AI-2 QS mod – Vibrio harveyi AI-2 quorum sensing modulation; Vibrio harveyi JMH597 AI-2 luminescence/OD600 ratio, 9 h; stronger effect = lower value; strain lacks LuxN and CqsS sensors; 0 = neutral-control median; 300,000 compounds, 0.4% hits; AID 2094; activity change, % at 7.5 µM; in the data active = activity change below about -75%, passing the limit was not always enough;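 also: luminescence divided by OD600 gain over 9 h not by final OD600 alone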
# AHR activator – activators of human aryl hydrocarbon receptor | P35869 | AHR-responsive luciferase reporter cells, luminescence | activation, % at 5 µM | 320,000 compounds, 2.5% hits | AID 2796; in the data active = activation above about 47%;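 also: 0% = vehicle wells and 100% = reference agonist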
# MsrA act – activators of bovine methionine sulfoxide reductase A. purified bovine MsrA, absorbance read-out. AID 602163. activation, % at 10.6 µM. 360,000 compounds, 0.3% hits; in the data active = activation above about 7.5%;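 also: 0% = vehicle and 100% = reference activator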
# m5-HT2A agonist – mouse HTR2A agonism via beta-arrestin recruitment; CHO-K1 mHTR2A beta-arrestin complementation, luminescence; percent of 30 µM serotonin response; activation, % at 7.6 µM; P35363; 360,000 compounds, 0.66% hits;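 active = activation above a run cutoff, the mean activation of all tested compounds plus 3 SD, cut at about 14% in these data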;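 also: 0% = plate median of compound wells and 100% = 30 µM serotonin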
# Target sequence (P35363 whole entry, looked up): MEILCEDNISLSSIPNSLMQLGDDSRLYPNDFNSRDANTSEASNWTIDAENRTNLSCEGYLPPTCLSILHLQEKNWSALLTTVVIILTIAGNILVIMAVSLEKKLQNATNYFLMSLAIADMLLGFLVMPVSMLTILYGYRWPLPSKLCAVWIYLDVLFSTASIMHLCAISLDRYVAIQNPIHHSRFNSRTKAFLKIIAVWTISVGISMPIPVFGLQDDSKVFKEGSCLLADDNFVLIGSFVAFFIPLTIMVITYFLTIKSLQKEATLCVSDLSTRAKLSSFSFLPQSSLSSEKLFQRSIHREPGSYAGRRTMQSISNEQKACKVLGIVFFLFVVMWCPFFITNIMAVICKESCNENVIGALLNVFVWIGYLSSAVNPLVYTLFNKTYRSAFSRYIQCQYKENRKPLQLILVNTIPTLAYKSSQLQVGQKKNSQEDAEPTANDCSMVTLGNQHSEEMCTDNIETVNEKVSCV
# TbMetRS inhib – Trypanosoma brucei MetRS inhibition; purified T. brucei MetRS, ATP depletion, Kinase-Glo luminescence; AID 624268; inhibition, % at 11.9 µM; 360,000 compounds, 0.4% hits;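 active = inhibition above a per-plate cutoff of the control wells' mean inhibition plus 3 SD, cut at about 5.5% in these data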;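 also: 0% = DMSO wells median and 100% = median of wells with control inhibitor compound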
#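 technique = Kinase-Glo luminescence, ATP depletion format | system = purified MetRS (methionyl-tRNA synthetase) enzyme from Trypanosoma brucei | timing = 15 min preincubation, 2 h reaction, all 25 °C | evaluation = percent inhibition versus plate control medians | dosing = single dose, 11.9 µM final nominal, 0.9% final DMSO | also added = substrates ATP, L-methionine and bulk Escherichia coli tRNA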
# AHR act cf – confirmation of human aryl hydrocarbon receptor activators; activation, % at 9 µM; AID 2845; human cells, AHR-responsive luciferase reporter, luminescence; 2,300 compounds, 87% hits; shares compounds with AHR activator; in the data active = activation above about 49%;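 also: HepG2 hepatoma cells carrying a DRE-driven firefly luciferase reporter; 0% = vehicle wells and 100% = reference agonist wells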
# PXR act counter – activates human PXR in AHR activator counter-screen. shares compounds with AHR activator. cell-based PXR reporter, luciferase luminescence. activation, % at 11.6 µM. 2,300 compounds, 88% hits. AID 434939; in the data active = activation above about 11%;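 also: human hepatoma DPX-2 cells expressing full-length human PXR; 0% = DMSO and 100% = reference agonist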
# Starred values were filed as active, the others as inactive; / = no result shown. A selection: hits, their analogues and other compounds. The true share with any hit is near 4.4%.
SMILES,MsrA inhibitor,AI-2 QS mod,AHR activator,MsrA act,m5-HT2A agonist,TbMetRS inhib,AHR act cf,PXR act counter
O=C(NCC(=O)N1CCN(c2ncccn2)CC1)c1cccs1,/,25.3,4.7,-13.9,6.5,-0.9,/,/
Cc1nc(SCC(=O)N(C)Cc2ccco2)c2c(C)c(C)sc2n1,0.9,13.5,91.7*,-8.9,1.7,-1.2,55.5*,181.7*
CCc1c(C(=O)Nc2ccc(OC)cc2)[nH]c(C)c1C(C)=O,0.4,24.2,35.5,-3.7,-3.5,-1.7,/,/
Cc1ccccc1-c1cc(C(=O)N/N=C/c2cccnc2)c2ccccc2n1,1.3,6.0,/,-0.7,-4.3,2.6,/,/
O=C(Nc1ccc2c(c1)OCO2)C(c1ccccc1)N1CCN(C(=O)c2ccco2)CC1 (stereo not drawn),0.5,-4.9,9.5,-1.5,2.3,0.4,/,/
CC(=O)/C(N=Nc1ccc2c(c1)OCO2)=C(\C)O,1.3,13.3,112.3*,-2.7,5.2,-0.2,94.7*,9.0
COc1ccccc1C(=O)NC(CCSC)C(=O)NNC(=O)c1ccccc1O (stereo not drawn),0.6,/,27.8,-12.5,6.1,-0.7,/,/
O=C1COCC(=O)N1CCc1c[nH]c2ccccc12,0.3,20.9,83.2*,-4.4,-1.8,-0.6,108.2*,12.0*
O=C(Nc1ccccc1)C(=O)c1c[nH]c2ccccc12,1.4,-1.4,102.0*,-3.2,-1.7,0.3,129.0*,28.0*
COc1ccccc1/C=C\C=N\NC(=O)c1ccco1,1.7,26.2,13.6,-2.2,-1.4,-1.2,/,/
O=C(N=Nc1c(O)[nH]c2c(Cl)cc(Cl)cc12)c1ccccc1O,0.7,/,/,/,/,/,/,/
O=c1nc(Nc2ccc(Br)cc2)sc2ccc([N+](=O)[O-])cc12,1.3,19.0,95.6*,0.2,-8.1,-0.5,101.7*,/
Cn1nc(-c2ccc(Cl)cc2)c2cc(C(=O)N3CCN(c4ccccc4)CC3)sc21,0.0,4.1,100.7*,-0.9,-6.3,-0.6,73.8*,33.7*
COc1ccc(-c2cc(NC(=O)Cc3c[nH]c4ccccc34)ccc2Nc2cccnc2)c(OC)c1,0.6,/,/,/,/,/,/,/
Cc1ccc(C)c(N2N=C(C(=O)Nc3ccccc3N3CCCC3)CCC2=O)c1,-0.2,-4.4,0.7,-1.6,-1.4,0.1,/,/
Cc1cc(OCc2nc3ccccc3s2)ccc1N,1.5,0.3,86.2*,-4.3,8.1,-0.2,92.3*,33.7*
C=CCSc1nnc2nc3[nH]c4c(C)cccc4c3nn12,1.1,17.2,105.4*,-1.5,3.6,-0.2,142.7*,37.6*
O=C(CN1CCCC1)Nc1sc2c(c1C(=O)Nc1ccc(Br)cc1)CCC2,0.2,14.6,79.2*,-3.2,-2.2,-0.2,103.6*,52.0*
c1cc(-c2cccs2)nc(-c2cccs2)c1,-0.3,24.4,96.1*,-2.9,-0.7,-0.4,84.0*,16.1*
Cc1cc(NCCN2CCOCC2)n2c(nc3ccccc32)c1C#N,0.0,14.9,23.8,-2.8,1.6,-0.1,/,/
CC1(C)CCC(=NNC(N)=S)CC1,-0.5,/,/,-6.5,3.9,-0.6,/,/
Cc1cnc(NC(=O)CCCc2nc3ccccc3s2)s1,0.4,0.1,270.7*,-4.0,1.2,-0.9,41.1,134.3*
Cc1ccc(C(=O)NCC(=O)OC(C)C(=O)NC2CCCCC2C)cc1C (stereo not drawn),-1.7,18.6,-1.5,6.7,1.0,-0.2,/,/
COc1ccc(-c2nc3c(C)cc(Br)cn3c2Cc2cccc(Cl)c2)cc1OC,2.1,/,/,-2.5,6.9,-0.8,/,/
C=CCn1c(NCc2c[nH]c3ccccc23)nc2ccccc21,-0.6,10.7,14.8,-4.2,-1.2,0.0,/,/
SMILES,MsrA inhibitor,AI-2 QS mod,AHR activator,MsrA act,m5-HT2A agonist,TbMetRS inhib,AHR act cf,PXR act counter
CCCCCCC(=O)Nc1nc(C)c(-c2csc(Nc3cc(Cl)ccc3C)n2)s1,0.2,30.3,79.3*,-4.1,-0.7,-0.2,80.9*,16.5*
O=C(N=Nc1c(O)[nH]c2ccccc12)c1ccc2c(c1)OCO2,0.9,21.1,95.0*,-10.8,0.3,-0.9,65.3*,20.7*
CN1CCN(/N=C/c2nc(-c3ccccc3)n3ccccc23)CC1,2.0,-0.6,102.2*,-5.7,1.3,-0.4,64.7*,15.9*
C(=N\NC1=Nc2cccc3cccc1c23)/c1ccccc1,1.1,1.9,27.6,-9.4,-2.3,-0.5,/,/
COc1ccccc1Nc1nc(NCCO)nc(N)c1[N+](=O)[O-],1.8,25.0,97.2*,-6.2,-1.2,-0.5,127.5*,/
COc1ccc(S(=O)(=O)Nc2cc3c(C(C)=O)c(C)oc3c3ccccc23)cc1,0.3,29.6,91.9*,-0.8,-3.2,0.1,75.8*,254.6*
O=C(O)c1ccc(COc2ccccc2/C=C2\NC(=O)N(Cc3ccccc3F)C2=O)cc1,3.5,14.4,-1.0,-4.8,-3.3,-0.4,/,/
COc1ccc(-c2nc3ccccc3o2)cc1OC,-0.8,/,42.4,-4.7,-0.2,-0.9,/,/
COc1cc(OC)c(/C=N/n2c(C3CCCCC3)n[nH]c2=S)c(OC)c1,2.0,-0.6,7.9,-1.6,2.2,-0.6,/,/
C/C(=N\Nc1cc(N2CCOCC2)ncn1)c1ccccc1,1.2,6.6,89.4*,0.3,-7.7,-0.3,26.0,49.6*
COC(=O)c1cc2c(c3c4cc(OC)ccc4n(S(=O)(=O)c4ccc(OC)cc4)c13)C(=O)N(Cc1ccccc1)C2,1.3,/,/,/,/,/,/,/
CCCCCCC12Cc3cc(OC)c(OC)cc3C(O1)C1=C(O2)C(C)(C)CCC1=O (stereo not drawn),-0.6,/,/,/,/,/,/,/
CCC1CCCN1Cn1cnc2c([nH]c3ccccc32)c1=O (stereo not drawn),-0.2,8.9,83.7*,-4.7,2.1,-0.6,77.8*,54.1*
c1ccc(Nc2nc(-c3ccccn3)cs2)cc1,1.4,36.9,116.3*,-3.1,-0.6,-0.1,52.6*,/
COc1ccc(-c2cc(-c3ccccc3)n[nH]2)c(O)c1,1.6,6.7,125.3*,0.2,-6.1,0.3,73.0*,16.6*
COc1cc(N=Nc2ccc3ccccc3c2)ccc1O,1.5,-6.5,84.2*,-4.9,-8.0,-0.5,27.7,12.7*
Cc1csc(NC(=O)CSc2ccc3nnc(-c4ccncc4)n3n2)n1,-0.7,13.8,92.0*,-10.6,8.7,-0.3,65.4*,/
COc1ccc(Cl)cc1NCCC(O)c1ccc(F)cc1 (stereo not drawn),0.0,3.0,89.3*,-1.5,6.9,-0.5,21.4,40.4*
O=C(CCC(=O)OCc1ccc(C(=O)Oc2ccc(Cl)cc2)cc1)Nc1ccccc1,-0.5,-9.0,-1.3,-11.8,-2.7,-1.1,/,/
O=C(Cc1ccc(NC(=O)C2CCN(C(=O)C3CCCC3)CC2)cc1)Nc1cccc(C(=O)N2CCCC2)c1,0.4,/,/,/,/,/,/,/
Nc1[nH]ncc1C(=O)Nc1cccc(C(F)(F)F)c1,0.8,15.6,90.7*,-0.3,4.2,0.2,50.5*,/
Cc1cccc(NC(=O)Nc2cccc(C)n2)n1,0.6,-1.0,44.1,-10.3,3.7,-0.7,/,/
Cc1ccccc1OCC(=O)N/N=C/c1ccccn1,-0.6,17.6,80.8*,-3.1,7.0,-0.4,29.0,9.3
